Bioassay records as filed in PubChem.
PHOSPHO1 block – PubChem AID 1565 | inhibition, % at 13.3 µM | Phosphoethanolamine/phosphocholine phosphatase (Homo sapiens), Q8TCT1 | recombinant PHOSPHO1, absorbance phosphatase assay | 290,000 tested, 1.1% active; in the data active = inhibition above about 60%
Target sequence (Q8TCT1 whole entry, looked up): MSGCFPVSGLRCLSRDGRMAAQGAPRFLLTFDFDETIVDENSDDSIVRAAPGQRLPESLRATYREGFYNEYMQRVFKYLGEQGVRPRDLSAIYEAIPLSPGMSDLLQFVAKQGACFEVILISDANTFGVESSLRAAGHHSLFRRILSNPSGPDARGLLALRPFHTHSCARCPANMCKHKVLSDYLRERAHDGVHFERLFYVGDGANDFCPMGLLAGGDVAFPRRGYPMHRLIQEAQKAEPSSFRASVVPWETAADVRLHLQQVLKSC
ASAP1 GAP inh – inhibitors of human ASAP1 ArfGAP activity, primary screen, biochemical, fluorescence polarization; 360,000 tested, 0.19% active; Arf-GAP with SH3 domain, ANK repeat and PH domain-containing protein 1 (Homo sapiens), …; inhibition, % at 16.5 µM; ASAP1-stimulated ARF1 GTP hydrolysis, GDP FP detection; in the data active = inhibition above about 25%;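 note: 0% = vehicle with enzyme and substrate and 100% = no enzyme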
VIM-2 inhibitor – VIM-2 metallo-beta-lactamase inhibitors, primary screen, biochemical, epi-absorbance readout, Pseudomonas aeruginosa enzyme | purified VIM-2, nitrocefin hydrolysis, epi-absorbance fluorescence | inhibition, % at 5.6 µM | 290,000 tested, 0.89% active | AID 1527, 2009;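 active = inhibition above the mean of all tested compounds plus 3 SD, cutoff set per screening run, cut at about 7.5% in these data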;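 note: red hydrolysis product quenches plate fluorescence so inhibitors raise well fluorescence; 0% = enzyme with DMSO and 100% = DMSO without enzyme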
IMP-1 inh-1 – IMP-1 metallo-beta-lactamase inhibitors, primary screen, biochemical, epi-absorbance readout, Pseudomonas aeruginosa enzyme; metallo-beta-lactamase IMP-1 (Pseudomonas aeruginosa); purified IMP-1, nitrocefin hydrolysis, epi-absorbance fluorescence; inhibition, % at 5.6 µM; 290,000 tested, 0.45% active; AID 1556, 2009;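 active = inhibition above the mean plus 3 SD of all compounds in the same screening run, cut at about 4.5% in these data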;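 note: 0% = IMP-1 with DMSO and 100% = DMSO wells lacking enzyme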
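System: purified IMP-1 / Input: IMP-1 dispensed at 0.2 nM / Medium: 50 mM HEPES pH 7.1, 50 µM ZnSO4, 0.05% Brij 35 / Timing: 15 min enzyme–compound preincubation, then 25 min nitrocefin reaction, 25 °C / Technique: plate fluorescence quenching by hydrolysis product, ex 480/em 530 nm / Repeats: singlicate testing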
ARFGAP1 inh – inhibitors of rat ARFGAP1 GAP activity, primary screen, biochemical, fluorescence polarization, GDP tracer. inhibition, % at 16.5 µM. AID 651572, 2012. ADP-ribosylation factor GTPase-activating protein 1 (Rattus norvegicus), Q62848. 360,000 tested, 0.26% active. Arfgap1-stimulated ARF1 GTP hydrolysis, GDP FP detection;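 active = inhibition above a per-plate limit, mean inhibition of low control wells plus 3 SD, cut at about 25% in these data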;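 note: 0% = DMSO wells with enzyme and 100% = wells lacking Arfgap1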
Target sequence (Q62848 1-136 limits assumed): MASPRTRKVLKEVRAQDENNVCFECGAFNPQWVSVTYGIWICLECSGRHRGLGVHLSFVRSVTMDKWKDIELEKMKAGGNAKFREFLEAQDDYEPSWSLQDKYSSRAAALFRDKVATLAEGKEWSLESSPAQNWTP
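Material – truncated rat Arfgap1 GAP domain · Buffer or medium – HEPES-based buffer, pH 7.5 · Reagent – human ARF1(Δ1-17)-GTP substrate · Dosing – 16.5 µM single point, 1.26% DMSO · Schedule – GTP hydrolysis reaction 2 h at 25 °C · Technique – GDP detection by fluorescence polarization · Benchmarks – No-Arfgap1 wells (100%) versus DMSO full-reaction wells (0%) · Repeats – single replicate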
Calb FLC – C. albicans growth inhibition with fluconazole, primary screen, CaCi-2 strain, Alamar Blue fluorescence | C. albicans CaCi-2 (fluconazole-resistant clinical isolate) + fluconazole, 48 h | growth inhibition, % (no concentration beside the values) | 300,000 tested, 0.57% active;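 active = growth inhibition above about 58% in most replicates, limit read from the data, passing the limit was not always enough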;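 note: all wells also contain fluconazole at 8 µg/ml as a sub-toxic cotreatment; 0% = median of DMSO wells and 100% = median of geldanamycin control wells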
IMP-1 inh-2 – IMP-1 metallo-beta-lactamase inhibitors, confirmation, selectivity assay for selective VIM-2 inhibitor project, biochemical, epi-absorbance readout, triplicate. shares compounds with VIM-2 inhibitor. purified IMP-1, nitrocefin hydrolysis, epi-absorbance fluorescence. inhibition, % at 5.6 µM. 1,300 tested, under 10 active; call rule not given here;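 note: 0% = enzyme with vehicle and 100% = vehicle without enzyme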
VIM-2 FRET ctr – VIM-2 inhibitors in FRET format, confirmation, artefact control for selective VIM-2 inhibitor project, biochemical, epi-absorbance artifact exclusion | shares compounds with VIM-2 inhibitor | purified VIM-2, CCF2 FRET substrate hydrolysis | inhibition, % at 5.6 µM | 1,300 tested, 23% active | AID 1857, 2009;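 active = inhibition above the mean of all tested compounds plus 3 SD, cut at about 19% in these data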;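 note: 0% = VIM-2 plus DMSO and 100% = no enzyme wells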
TEM-1 counter – TEM-1 serine beta-lactamase inhibitors, counter-screen for VIM-2 inhibitor project, biochemical, epi-absorbance, HTS | inhibition, % at 5.6 µM | Purified TEM-1, nitrocefin hydrolysis, epi-absorbance fluorescence | AID 1866, 2009 | shares compounds with VIM-2 inhibitor | 1,300 tested, 3% active;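 active = inhibition above that campaign's mean inhibition plus 3 SD, cut at about 0.46% in these data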;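 note: 0% = TEM-1 with DMSO and 100% = TEM-1 with 100 µM potassium clavulanate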
Target sequence (P62593 whole entry, looked up): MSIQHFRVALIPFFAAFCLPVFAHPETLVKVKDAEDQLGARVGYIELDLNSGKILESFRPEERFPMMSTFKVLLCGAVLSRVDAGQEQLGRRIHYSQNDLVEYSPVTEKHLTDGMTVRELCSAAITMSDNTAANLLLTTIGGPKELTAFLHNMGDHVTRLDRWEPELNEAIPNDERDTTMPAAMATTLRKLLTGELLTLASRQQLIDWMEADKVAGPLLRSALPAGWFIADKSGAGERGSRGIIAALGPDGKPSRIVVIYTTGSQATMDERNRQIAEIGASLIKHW
VIM-2 confirm 2 – VIM-2 metallo-beta-lactamase inhibitors, confirmation, biochemical, epi-absorbance, hits shared with IMP-1 screen; shares compounds with VIM-2 inhibitor; purified VIM-2, nitrocefin hydrolysis; inhibition, % at 5.6 µM; 1,300 tested, 96% active;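 active = inhibition of the VIM-2 beta-lactamase enzyme above about 11% from the earlier first-round screen, limit read from the data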;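 note: 0% = VIM-2 with DMSO and 100% = buffer wells without enzyme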
* = called active by the depositor; u = inconclusive; x = not tested or not shown. Sampled rows, rich in hits. Any-hit rate of the full collection: about 2.6%.

SMILES	PHOSPHO1 block	ASAP1 GAP inh	VIM-2 inhibitor	IMP-1 inh-1	ARFGAP1 inh	Calb FLC	IMP-1 inh-2	VIM-2 FRET ctr	TEM-1 counter	VIM-2 confirm 2
O=c1c(/C=N/Nc2ccccc2)c(Sc2nnnn2-c2ccccc2)nc2ccccn12	93*	-3	-2	0	12	x	x	x	x	x
CC(C)NC(=O)C1(C)CCN1CCC(=O)c1ccccc1 (configuration not stated)	x	-5	x	x	8	x	x	x	x	x
CCOc1cc(/C=C2\C(=O)NN(c3ccccc3)C2=O)cc([N+](=O)[O-])c1O	-5	-4	1	-2	0	95*	x	x	x	x
COCC(C)n1c(SCC(=O)NC(=O)Cc2ccccc2)nc2ccccc2c1=O (configuration not stated)	x	-1	x	x	-5	x	x	x	x	x
C=CCCCCCCCCc1nc(=S)[nH][nH]1	60*	5	-7	-1	6	7	x	x	x	x
Oc1ccccc1-c1n[nH]c(=S)n1Cc1ccccc1	x	1	13*	-3	7	-9	-4	26*	-9	15*
CSCc1cc(N(C)c2ccccc2)nc(-c2ccccn2)n1	20	0	64*	-3	-4	-33	-4	-56	-7	72*
CC(Oc1ccc2c3c(c(=O)oc2c1)CCCC3)C(=O)NCc1ccncc1 (configuration not stated)	37	5	25*	1	7	9	-2	-1	-4	38*
CC(Oc1ccc(Cl)cc1Cl)c1nc(-c2ccc(NC(=O)c3cccnc3)cc2)no1 (configuration not stated)	-14	14	-4	-5	4	2	x	x	x	x
CCSc1nncn1/N=C/c1ccc(OC)c(OC)c1	16	-5	24*	-2	-8	-5	-3	0	-6	41*
CCCCOc1ccc(-c2nc(SCC(N)=O)n[nH]2)cc1	15	5	0	5.2*	17	-1	x	x	x	x
CC(=O)c1cccc2c1OC(C)C(=O)N2Cc1ccc(Cl)cc1 (configuration not stated)	x	-2	x	x	16	x	x	x	x	x
Nc1nc(=S)c2ncn(C3OC(CO)C(O)C3O)c2[nH]1 (configuration not stated)	-43	-3	22*	0	12	-3	-1	31*	-6	26*
CCCc1c(O)nc(SC2CC(=O)N(c3cc(OC)ccc3OC)C2=O)[nH]c1=O (configuration not stated)	15	5	1	-2	8	-3	x	x	x	x
O=C(O)C(c1ccccc1)N1C(=O)c2cccc3cccc(c23)C1=O (configuration not stated)	24	8	20*	4	-6	-10	3	39*	-7	27*
C=CCn1c2ccccc2c2nnc(SCC(=O)OC)nc21	x	-2	x	x	4	x	x	x	x	x
CSc1nc(SCC(=O)O)c2c3c(sc2n1)COC(C)(C)C3	24	1	17*	-4	-11	-5	-3	43*	-6	25*
CCc1nn(CC(=O)N2CCN(CC)CC2)c(=O)c2cc3sccc3n12	23	-5	41*	1	-3	1	-3	3	-8	50*
CCOC(=O)C1=NN(c2ccccc2)C2(S1)SC(C(C)=O)=C(C)N2c1ccccc1 (configuration not stated)	19	-9	-3	-3	0	u	x	x	x	x
CCOc1cccc(-c2cnc3cccnn23)c1	x	-6	x	x	-9	x	x	x	x	x
COc1ccc(CCN(C)C(=O)COc2ccc(C(=O)c3ccccc3)cc2)cc1OC	x	8	x	x	3	5	x	x	x	x
CCCCOCC1CN(CCCC)S(=O)(=O)c2c(cccc2N(C)S(=O)(=O)c2ccc(C)cc2)O1 (configuration not stated)	x	-1	x	x	0	x	x	x	x	x
COc1cc(/C=N/N2CCN(Cc3ccc(C)cc3)CC2)cc(OC)c1O	50	-13	22*	-8	1	1	-6	-8	-9	32*
COC(=O)[C@@H](Cc1ccc(O)cc1)NC(=O)[C@H]1O[C@@H](n2cnc3c(=O)[nH]c(N)nc32)[C@H](O)[C@@H]1O	x	7	x	x	-7	x	x	x	x	x
O=C(CSc1nnc(NC(=O)c2c(F)cccc2F)s1)NCc1ccccc1	-22	11	33*	-3	2	-5	-3	56*	-4	38*
SMILES	PHOSPHO1 block	ASAP1 GAP inh	VIM-2 inhibitor	IMP-1 inh-1	ARFGAP1 inh	Calb FLC	IMP-1 inh-2	VIM-2 FRET ctr	TEM-1 counter	VIM-2 confirm 2
CC(=O)Nc1cc(-c2ccc(N3CCN(C)CC3)cc2)cn2c(-c3ccccc3)cnc12	x	6	x	x	6	x	x	x	x	x
CCOc1ccc(CCNC(=O)c2ccc(=O)[nH]c2)cc1OCC	37	-16	27*	-2	3	-1	-2	-4	-1	2
OC(c1ccccc1)(c1nc(-c2ccc(F)c(Cl)c2)cs1)C(F)(F)F (configuration not stated)	x	2	x	x	14	x	x	x	x	x
CCc1c(C)c(C#N)c2nc3ccccc3n2c1NCCN(C)C	10	15	6	-3	2	43	x	x	x	x
CC(=O)C1=C(C)N(Cc2ccc(Br)cc2)C(=S)NC1c1cccc(Cl)c1 (configuration not stated)	x	-6	x	x	3	x	x	x	x	x
CN1CCN(C(=O)CCc2nc3ccccc3c(=O)[nH]2)CC1	0	-5	21*	-1	7	-3	-3	0	-6	42*
Cc1ccc(C)c(NC(=O)NNC(=O)c2cc3ccccc3cc2O)c1	33	-4	-7	-1	4	-1	x	x	x	x
CCCCCCCn1c(=N)n(CC(=O)c2ccco2)c2ccccc21	11	-3	18*	-3	13	3	-3	-1	-6	3
O=C(O)CC/C(=C\c1cc([N+](=O)[O-])ccc1Cl)c1nc2ccccc2s1	0	-9	21*	1	3	47	-1	49*	-1	34*
